Bioassay records: PubChem BioAssay, several laboratories
TbMetRS inhib – T. brucei MetRS inhibitors, primary screen, biochemical, luminescence; methionyl-tRNA synthetase (Trypanosoma brucei brucei); purified T. brucei MetRS, ATP depletion, Kinase-Glo luminescence; inhibition, % at 11.9 µM; 360,000 tested, 0.4% active;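 active means inhibition above a per-plate cutoff of the control wells' mean inhibition plus 3 SD, cut at about 5.5% in these data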;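 further: 0% = DMSO wells median and 100% = median of wells with control inhibitor compound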
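Assay system: T. brucei methionyl-tRNA synthetase, purified | Medium: HEPES buffer with MgCl2, KCl, DTT, spermine, BSA, pyrophosphatase | Compound: 11.9 µM single point | Incubation: 15 min enzyme-compound preincubation, 2 h reaction, 10 min detection, 25 °C | Measured by: Kinase-Glo luciferase luminescence reporting remaining unconsumed ATP | Measure: % inhibition normalized to control-well medians | Replication: Singlicate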
MPTP block – mitochondrial permeability transition pore inhibitors, primary screen, biochemical, isolated mouse mitochondria, absorbance; Ca2+ swelling absorbance, 30 min; AID 602449, 2012; inhibition, % at 10 µM; 360,000 tested, 1.4% active;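 active means inhibition of 50% or more, scaled per plate between neutral and stimulator controls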;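 further: 0% = DMSO wells given calcium and 100% = 1 mM EGTA wells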
EBV gp42 inh – Epstein-Barr virus gp42 inhibitors, primary screen, biochemical, uHTS, fluorescence polarization. Fluorescence polarization binding assay, mP read-out. Glycoprotein 42 (Epstein-Barr virus (strain AG876)), Q1HVG2. AID 1085, 2008. 220,000 tested, 0.42% active. inhibition, % (tested at 21.74 µM); in the data active means inhibition above about 50%
Target sequence (Q1HVG2 whole entry, looked up): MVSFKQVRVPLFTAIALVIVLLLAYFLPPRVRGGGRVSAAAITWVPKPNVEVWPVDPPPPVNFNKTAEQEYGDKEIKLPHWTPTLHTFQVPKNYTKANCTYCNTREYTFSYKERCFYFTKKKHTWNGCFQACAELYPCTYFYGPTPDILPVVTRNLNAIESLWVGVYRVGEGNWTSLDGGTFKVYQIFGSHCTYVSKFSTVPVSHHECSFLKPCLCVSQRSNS
WT yeast gro inh – growth inhibition of WT strain, primary screen, mitochondrial fusion inhibitor project, WT and mutant strains, chemical genetic; mitochondrial fusion phenotypic screen; inhibition, % at 10 µM; 190,000 tested, 2.1% active; AID 1362, 2008; in the data active means inhibition above about 58%; tested in S. cerevisiae
NR3A LBD binder – binders of NR3A ligand-binding domain, primary screen, biophysical, differential scanning fluorimetry, uHTS | NR3A LBD differential scanning fluorimetry, Tm shift; 0% = protein alone, 100% = glycine-bound protein | Glutamate receptor ionotropic, NMDA 3A (GRIN3A) ligand-binding domain | Tm shift relative to glycine control, % at 25 µM | AID 1259313, 2017 | 340,000 tested, 2.5% active;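 active means melting temperature shift of at least 10% of the positive control shift, at one fixed dose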
CHOP inh – inhibitors of CHOP promoter induction, primary screen, cell-based, unfolded protein response, luciferase reporter | CHO-K1 CHOP-promoter luciferase, tunicamycin-induced, 15-18 h | inhibition, % at 10 µM | 220,000 tested, 3.8% active;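 active means compounds that reduced the stress-induced luciferase reporter signal by more than about 70% of percent inhibition, limit read from the data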;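 further: 0% = tunicamycin plus vehicle and 100% = wells without tunicamycin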
Tb MetRS conf – T. brucei MetRS inhibitors, confirmation, biochemical, luminescence | shares compounds with TbMetRS inhib | T. brucei MetRS enzyme, luminescence (ATP depletion) | inhibition, % at 11.9 µM | 1,400 tested, 93% active; in the data active means inhibition above about 7%
Jurkat tox – Jurkat T cell cytotoxicity, cytotoxicity control for T. brucei MetRS inhibitor project, luminescence, high throughput; shares compounds with TbMetRS inhib; Jurkat cells viability, ATP luminescence; inhibition, % at 8.3 µM; 1,400 tested, 12% active; in the data active means inhibition above about 15%;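 further: 0% = vehicle and 100% = reference inhibitor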
Tb MetRS inh FP – T. brucei MetRS inhibitors, orthogonal assay for T. brucei MetRS inhibitor project, biochemical, fluorescence polarization | shares compounds with TbMetRS inhib | 1,400 tested, 44% active | inhibition, % at 11.9 µM | purified T. brucei MetRS | AID 651607, 2012; in the data active means inhibition above about 17%;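 further: 0% = vehicle wells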
An asterisk follows results filed as active; / = not tested or not shown. Only some compounds are listed: those with a hit (about 6.4% of all), similar ones and a draw of the others.

SMILES	TbMetRS inhib	MPTP block	EBV gp42 inh	WT yeast gro inh	NR3A LBD binder	CHOP inh	Tb MetRS conf	Jurkat tox	Tb MetRS inh FP
Oc1ccc(Cl)cc1CNc1cnc2ccccc2c1	12.6*	9.5	/	/	-6.1	/	14.1*	30.3*	9.6
COc1ccccc1N1C(=O)c2ccccc2NC1c1ccc(O)cc1 (stereo not drawn)	6.8*	-0.3	/	/	0.1	/	5.4	-8.9	0.8
Cc1nn(CC(=O)NNC(=O)c2ccccc2F)c([N+](=O)[O-])c1Br	-0.1	4.3	-6.4	/	0.5	16.3	/	/	/
CCOC(=O)C=C(OC(=O)c1ccc(OC)cc1)c1ccccc1	-0.3	1.0	/	/	-0.6	/	/	/	/
CC(=O)Nc1ccccc1OCC(=O)NC(C)c1ccccc1 (stereo not drawn)	-0.6	1.2	-5.2	-5.2	-2.2	18.3	/	/	/
O=C(Nc1ccc(Cl)cc1)c1ccc(-n2cncn2)c([N+](=O)[O-])c1	42.3*	10.1	15.3	-4.5	-5.6	-6.1	62.1*	8.7	33.0*
COC(=O)[C@H](Cc1c[nH]c2ccccc12)NC(=O)NCc1ccc(OC)cc1	6.6*	-1.8	/	/	-0.3	/	15.0*	-4.1	4.3
CC(=O)c1ccc(N2CCN(C(=O)C(=O)c3c(C)[nH]c4ccccc34)CC2)cc1	4.1	1.8	/	/	-1.7	/	/	/	/
CCOc1ccc(S(=O)(=O)Nc2cc(Cl)ccc2O)cc1	16.5*	9.3	-12.9	32.6	2.3	65.9	33.4*	10.0	11.2
CCN(CC)S(=O)(=O)c1cc(NC(=O)c2ccc(-n3cncn3)c([N+](=O)[O-])c2)ccc1C	18.2*	0.0	/	/	-11.7	/	46.9*	34.8*	38.5*
O=C(/C=C/c1cccs1)NC1CC1	-0.1	-2.2	-9.6	6.8	1.6	-7.4	/	/	/
Cn1cc(C(=O)N/N=C/c2cccc([N+](=O)[O-])c2)c2ccccc21	0.9	2.6	0.2	/	9.4	-3.5	/	/	/
Cc1cc(Cl)ccc1OCc1cn2cccnc2n1	11.4*	-0.2	-8.3	-6.4	-1.6	-36.4	21.3*	4.8	1.8
CCOC(=O)C1(C)CCCCN1C(=O)c1cccs1 (stereo not drawn)	-0.2	0.0	/	/	/	/	/	/	/
COc1ccc(OCC(O)Cn2cnc(-c3ccc(Br)cc3)c2)cc1 (stereo not drawn)	13.8*	1.7	-10.7	-14.3	-10.3	22.3	22.4*	0.5	7.9
O=C(COc1ccccc1Cl)NNC(=O)c1ccc(-n2cncn2)c([N+](=O)[O-])c1	12.7*	-1.5	/	/	-1.1	/	42.5*	-3.7	21.4*
COc1ccc(CCN2C(=S)N(C)C(=O)C2CC(=O)Nc2ccc(OC)cc2)cc1 (stereo not drawn)	44.1*	-0.9	1.8	0.0	-3.7	27.4	62.4*	-4.3	31.0*
CS(=O)(=O)c1ccc(Cl)c(NC(=O)c2ccc(-n3cncn3)c([N+](=O)[O-])c2)c1	57.2*	0.5	/	/	/	/	81.4*	5.8	67.0*
COc1ccc(NC(=O)CN(C)C(=O)c2ccc3c(c2)NC(=O)CS3)cc1	7.9*	-3.0	/	/	0.2	/	32.7*	-8.1	6.2
COc1ccc(Cl)cc1-c1cc(C(=O)NCc2cc(C(F)(F)F)cc(C(F)(F)F)c2)[nH]n1	0.2	4.7	/	/	/	/	/	/	/
O=C(Nc1nc2c(Cl)cccc2s1)c1ccc(Br)o1	6.8*	3.6	-21.4	19.1	-1.1	68.6	4.4	-4.9	3.8
CN(C)c1ccc(N2C(=NC(=O)COc3ccccc3)SC3CS(=O)(=O)CC32)cc1 (stereo not drawn)	-0.3	0.1	/	/	-2.8	/	/	/	/
O=[N+]([O-])/C=C1/CCCCCN1	0.5	-0.4	-10.4	3.2	-1.6	5.2	/	/	/
CCN(CC)S(=O)(=O)c1ccc(OC)c(NC(=O)c2ccc(-n3cncn3)c([N+](=O)[O-])c2)c1	36.9*	-1.1	/	/	-1.1	/	81.4*	0.9	49.7*
CSc1cccc(NC(=O)C2(S(=O)(=O)c3ccc(C)cc3)CC2)c1	0.2	0.3	-4.9	2.4	-0.4	19.4	/	/	/
SMILES	TbMetRS inhib	MPTP block	EBV gp42 inh	WT yeast gro inh	NR3A LBD binder	CHOP inh	Tb MetRS conf	Jurkat tox	Tb MetRS inh FP
O=C(NCc1nc2ccccc2[nH]1)C1=C[C@H](c2coc3ccccc3c2=O)C[C@H](OCc2ccc(CO)cc2)O1	23.7*	-0.6	-30.2	/	1.3	32.0	58.1*	0.7	32.3*
O=C(CN1C(=O)CSc2ccc(S(=O)(=O)N3CCOCC3)cc21)NCCCN1CCCCC1	-0.3	-1.4	/	/	1.5	/	/	/	/
CCOC(=O)Cc1csc(NC(=O)c2c(O)c3c(n(CC(C)C)c2=O)CCCC3)n1	-0.5	-3.5	0.7	/	-0.7	-8.0	/	/	/
CCOc1ccc(NC(=O)Nc2ccccc2SC)cc1	-0.2	-1.4	-11.3	22.1	-5.9	4.8	/	/	/
CN(CC(=O)Nc1ccc(Cl)cc1)C(=O)c1ccc(-n2cncn2)c([N+](=O)[O-])c1	70.1*	-2.1	/	/	1.5	/	100.3*	-2.7	84.9*
CC(C)(C)OC(=O)N1CCC[C@H]1C(=O)NCc1ccc(Cl)cc1Cl	5.7*	-1.8	-15.3	-9.6	-4.0	13.8	14.5*	0.5	1.6
Cc1ccc(NC(=O)CN(C)C(=O)c2ccc(Cl)c([N+](=O)[O-])c2)cc1	35.5*	-1.1	-9.0	6.5	0.2	-12.8	57.6*	1.4	36.9*
CCOc1ccc(Cn2ccnc2CCl)cc1[N+](=O)[O-]	-0.2	-0.8	-17.0	-11.4	0.6	1.3	/	/	/
COc1ccc(Cn2c(N)c(C#N)c3nc4ccccc4nc32)cc1	2.3	1.7	-24.5	-0.1	-7.6	27.6	/	/	/
CCCC(=O)c1cc2c(cc1NC(=O)c1cccs1)OCCO2	-0.8	2.0	-14.2	1.0	6.9	36.1	/	/	/
Cc1ccc(NC(=S)N(C)N)cc1Cl	-0.6	1.7	1.5	2.6	-2.0	6.5	/	/	/
CCN(CC)CCNC(=O)c1ccc(NC(=O)c2ccc(-n3cncn3)c([N+](=O)[O-])c2)cc1	17.4*	1.1	/	/	/	/	36.5*	6.5	9.8
Cc1nn(-c2ccccc2)c(N2CCCC2)c1/C=N/NC(=O)c1cc(-c2ccccc2)nc2ccccc12	0.0	1.8	-41.4	-20.7	-1.7	34.8	/	/	/
